Compounds with a hit are over-represented: about 3.2% of the library has one in this group of screens.
Hck-Nef inh = blocks Nef-activated human Hck kinase; hit rate 0.68% among 220,000; AID 463187; inhibition, % at 20 µM; Recombinant Hck-YEEI plus Nef, Z-Lyte FRET kinase assay;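 active = Hck-Nef kinase inhibition above about 50%, limit read from the data; inactive = inhibition below that limit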
Bim-Mcl-1 = disrupts Bim peptide binding to human Mcl-1. Q07820. Bead-based flow cytometry, Bim peptide-Mcl-1 binding. inhibition, % at 10 µM. hit rate 0.1% among 190,000; in the data active = inhibition above about 40%
Target sequence (Q07820 whole entry, looked up): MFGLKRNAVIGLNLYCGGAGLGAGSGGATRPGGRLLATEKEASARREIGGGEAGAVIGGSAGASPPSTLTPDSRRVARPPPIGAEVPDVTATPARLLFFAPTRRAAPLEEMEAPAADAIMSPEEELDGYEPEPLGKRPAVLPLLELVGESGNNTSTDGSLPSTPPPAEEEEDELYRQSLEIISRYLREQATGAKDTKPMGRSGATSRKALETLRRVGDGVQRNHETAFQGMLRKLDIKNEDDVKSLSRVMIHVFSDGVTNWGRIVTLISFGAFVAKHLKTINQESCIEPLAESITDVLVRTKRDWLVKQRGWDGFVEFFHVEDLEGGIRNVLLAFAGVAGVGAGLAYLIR
Mcl1-Noxa inh = disrupts binding of human Mcl-1 to Noxa peptide | TR-FRET Mcl-1/Noxa peptide binding, 2 h | Q07820 | hit rate 1.5% among 220,000 | AID 1022 | inhibition, % at 21.7 µM;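 active = compounds that cut the protein-peptide binding signal by more than 50% relative to plate controls in a single-dose test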;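 note: His-tagged Mcl-1 with rhodamine Noxa BH3 peptide and terbium anti-His antibody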
Calb biofilm kill = mixtures killing C. albicans biofilm | inhibition, % at 7.6 µM | hit rate 0.02% among 120,000 | AID 1242 | C. albicans biofilm persisters + clotrimazole, fluorescence viability; primary screen in compound mixtures of four per well;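 note: compounds exposed to preformed 24 h biofilms for 48 h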
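Assay system: C. albicans biofilms / Medium: RPMI/MOPS medium, pH 7.0 / Schedule: biofilm formation 24 h, compound exposure 48 h, 37 °C / Measured by: Alamar Blue fluorescence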
14-3-3 Bad inh = disrupts binding of bovine 14-3-3 zeta to phospho-Bad peptide; P63103; TR-FRET 14-3-3zeta/Dy647-pBad peptide displacement, 1 h; inhibition, % at 21.7 µM; hit rate 0.71% among 220,000; AID 781;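 active = inhibition above about 70%, limit read from the data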
Target sequence (P63103 whole entry, looked up): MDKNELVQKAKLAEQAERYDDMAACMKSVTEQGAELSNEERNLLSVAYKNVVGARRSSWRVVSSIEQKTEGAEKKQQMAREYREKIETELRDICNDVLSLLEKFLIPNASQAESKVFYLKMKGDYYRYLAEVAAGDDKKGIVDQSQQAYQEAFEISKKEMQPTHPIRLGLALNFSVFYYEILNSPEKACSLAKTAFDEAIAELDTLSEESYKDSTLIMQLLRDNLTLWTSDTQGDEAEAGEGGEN
Mcl1 Bid PPI = Mcl-1/Bid interaction inhibition; TR-FRET Mcl-1/Bid-Dy647 peptide binding, 1536-well; inhibition, % at 21.7 µM; hit rate 0.97% among 220,000;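 active = compounds that cut the binding signal by more than half at the single screening dose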;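 note: His-tagged Mcl-1 with europium anti-His antibody binding Bid BH3 peptide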
Hck Nef conf = confirmation of Hck-Nef kinase inhibitors. hit rate 28% among 1,300. AID 463188. Recombinant Hck-YEEI:Nef, Z-Lyte FRET kinase assay. shares compounds with Hck-Nef inh. calls only at 10 µM;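 active = average inhibition of at least 50%, with Z-scores no higher than 3 in both the phospho-tyrosine peptide and fluorescence counterscreens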
Hits are given with their value; – = inactive; · = not tested or not shown; + = active, no number; [ ] = another dose, or the depositor's remark.

SMILES	Hck-Nef inh	Bim-Mcl-1	Mcl1-Noxa inh	Calb biofilm kill	14-3-3 Bad inh	Mcl1 Bid PPI	Hck Nef conf
O=C(N/N=C/c1ccncc1)c1ccc(NC(=O)c2ccc(Cl)cc2)cc1	57.9	–	–	–	–	–	–
CCCc1cc(NCc2ccccn2)n2c(nc3ccccc32)c1C#N	–	–	–	–	–	–	·
c1ccc2[nH]c(CN3CCCCCC3)nc2c1	–	–	–	·	–	–	·
CCOc1ccc(-c2nn(-c3ccccc3)cc2/C=C2\SC(=S)N(Cc3ccco3)C2=O)cc1	–	–	–	–	–	–	·
COc1cc(COCC(O)CN2CCOCC2)cc(OC)c1OC (stereo not drawn)	–	–	–	·	–	–	·
CCN1C(=O)/C(=C\c2cn(-c3ccccc3)nc2-c2cccnc2)SC1=S	59.9	–	–	–	77.9	56.5	–
CCc1cc2c(C)cc(=O)oc2cc1OC(=O)C1CCCN1C(=O)OC(C)(C)C (stereo not drawn)	74.9	–	–	·	–	–	–
Cc1ccc(NC(=O)c2cc(-c3ccco3)nc3ccccc23)cc1S(=O)(=O)N1CCOCC1	69.3	–	66.3	–	–	–	+
Cc1[nH]n(-c2ccc(Br)cc2)c(=O)c1C=Nc1ccc(S(=O)(=O)Nc2nccs2)cc1	–	–	79	–	–	–	·
C/C(=N\NC(=O)c1cccc(N/N=C(\C)c2cc(O)ccc2O)c1)c1cc(O)ccc1O	57.4	–	100.5	–	–	–	–
CCOC(=O)C1CCN(Cc2ccc(F)cc2F)CC1	–	–	–	·	76	–	·
Cc1ccc(NC(=O)CSc2nc3ccccc3c3nc(CCn4cncc4C)nn23)c(C)c1	72.1	–	–	–	–	–	–
Cc1ccc(NC(/C=C/N(C)C)=C/C(=O)C(F)(F)F)c(C)c1	–	–	–	–	–	–	·
Cc1ccc(CNc2ncc(-c3ccc4c(c3)OCO4)n2C)cc1	–	–	–	·	–	–	·
CN(C)c1cccc(C(=O)OCC(=O)Nc2ccccc2Cl)c1	–	–	–	–	–	–	·
CC1=CC2=NC(=O)CC(C)(C(=O)N(CC(=O)NC3CCCC3)c3ccccc3C)N2C=C1 (stereo not drawn)	–	·	–	–	–	–	·
CC(C)(C)OC(=O)N1CCCC1C(=O)NCCc1ccccc1 (stereo not drawn)	–	–	–	·	–	–	·
CSc1ccccc1NC(=O)c1cc2ncc(Br)cn2n1	–	–	59.1	–	–	–	·
Cc1ccc(-c2nc3ccccc3[nH]2)cc1NC(=O)c1sc2cc(Cl)ccc2c1Cl	73.1	–	–	–	–	–	–
CCCOc1ccc(N2CC(C(=O)Nc3ccccc3C(=O)NC)CC2=O)cc1 (stereo not drawn)	–	–	–	–	–	–	·
CCOC(=O)c1c(NC(=O)c2cc(-c3ccc(Cl)s3)nc3ccccc23)sc(C(N)=O)c1C	66.2	–	–	–	71.8[fluorescence artefact?]	61.0	–
COC(=O)CCCCCNc1ccc(C(=O)OC)cc1N	–	–	–	·	–	–	·
Cc1ccc(NC(=O)c2cccnc2)cc1S(=O)(=O)N(C)C	–	–	–	–	–	–	·
O=C(Nc1ccc(S(=O)(=O)Nc2nccs2)cc1)c1cc(-c2ccccn2)nc2ccccc12	51.3	–	–	–	–	–	–
CC(C)C1Cc2[nH]c(=O)c(C(=O)O)cc2CO1 (stereo not drawn)	74.8	–	–	·	–	–	–
SMILES	Hck-Nef inh	Bim-Mcl-1	Mcl1-Noxa inh	Calb biofilm kill	14-3-3 Bad inh	Mcl1 Bid PPI	Hck Nef conf
Cc1ccc(-c2csc3ncnc(Nc4ccc(C(=O)O)cc4)c23)cc1	54.8	·	–	–	–	–	–
CC(CNC(=O)CCc1nnc(CCC2CCCCC2)o1)c1ccccc1 (stereo not drawn)	–	–	–	–	–	–	·
CCC(Sc1nc2ccccc2c2nc3ccccc3n12)C(=O)NCc1ccco1 (stereo not drawn)	70.0	–	–	·	77.7	–	+
CC1CCCC(C)N1C(=O)CSc1nnc(CSc2ncccn2)n1C (stereo not drawn)	–	–	–	·	–	–	·
Cc1nc(=O)c(-c2ccccc2)c(C)n1CCO	–	–	–	·	–	–	·
CN(C)c1ccc(/C=C/c2nc3ccccc3s2)cc1	–	–	–	·	–	–	·
COc1ccccc1CNc1ncnc2cc(OC)c(OC)cc12	–	–	–	–	–	–	·
CC(C)=C1Cc2ccccc2C1=O	–	–	–	–	–	–	·
COc1cc2ncnc(NCc3ccco3)c2cc1OC	52.9	–	–	–	–	–	–
C=CCNCCCOc1ccc(Cl)cc1Br	–	–	–	–	–	76.5	·
C=CCn1c(SCc2ccc(C#N)cc2)nnc1-c1cccc(OC)c1	–	–	–	·	–	94.6	·
COc1ccc(/C=N/NC(=O)c2cccc(NC(=O)c3ccccc3Cl)c2)cc1OC	–	–	–	–	–	–	·
Cc1ccc(NC(=O)c2ccc3ccccc3n2)cc1S(=O)(=O)N1CCOCC1	–	–	–	–	–	–	·
O=C(Nc1ccc2c(c1)OCCO2)c1cc(-c2ccccn2)nc2ccc(Br)cc12	78.1	–	–	–	–	–	–
COc1ccc(N=Nc2c(C)[nH][nH]c2=O)cc1	59.8	–	–	–	–	–	–
Cc1cc(C)n(C(=O)CCCn2nc(C)c([N+](=O)[O-])c2C)n1	–	–	–	–	–	–	·
CCOC(=O)C1C(c2ccc([N+](=O)[O-])cc2)C2C(=O)NN=C2CC1(C)O (stereo not drawn)	–	·	–	–	–	–	·
O=C1/C(=C\c2ccc(O)cc2)SC(=S)N1c1cccnc1	–	–	73	–	–	–	·
CC(=O)Oc1ccc2occ(/C=N/c3cc(=O)[nH]c(=S)[nH]3)c(=O)c2c1	–	·	–	–	–	–	·
CCOC(=O)Cc1csc(NC(=O)CSc2nncn2C)n1	–	–	–	–	–	–	·
O=C(Nc1ccccc1)C1=C(c2ccccc2)S(=O)(=O)CCS1(=O)=O	–	–	–	–	–	–	·
CSc1cccc(NC(=S)N(CCC(C)C)C2CCN(C(C)C)CC2)c1	–	–	–	–	–	–	·
CCOc1ccc(C(=O)NCC(=O)OCC(=O)N2CCCC2)cc1	–	–	–	–	–	–	·
CCC(=O)N(Cc1cc(=O)[nH]c2ccccc12)C1CCCCC1	–	–	–	·	–	–	·
Cc1[nH]c2ccccc2c1/C=N/Nc1ccccn1	65.3	–	–	–	–	–	+
N#CC(C#N)=CNc1cccnc1	–	·	–	–	–	–	·
Cc1ccc(CN2CCN(CC(=O)O)C2=O)cc1	–	–	–	–	–	–	·
Cc1c(NC(=O)c2ccc(Br)s2)c(=O)n(-c2ccccc2)n1C	–	–	–	–	–	–	·
